From ChEMBL document CHEMBL1127672, “Synthesis and biological evaluation of 2',3'-dideoxy-L-pyrimidine nucleosides as potential antiviral agents against human immunodeficiency virus (HIV) and hepatitis B virus (HBV)” (J Med Chem, 1994)
pEC50, pIC50: −log10 of the molar value.

Key:
CCRF-CEM [1] = assay: In vitro cytotoxicity against human CCRF-CEM T-lymphoblastic leukemia cells was determined; assay type: functional, cell-based
Method in brief: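 CCRF-CEM suspension cultures in RPMI 1640 plus 10% horse serum, 37 °C, 5% CO2; exponential-phase cells at 2 × 10^4 cells/mL given various concentrations; cell numbers counted after 3 days versus drug-free control; 50% value read from plot of cell number against concentration.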

Hepatoma cell line = assay: The compound was tested for antiviral activity against Hepatitis B virus in human hepatoma cells.; assay type: functional; conditions: read-out: ED50 (the source's name)
Method in brief: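 HBV-carrying human hepatoma 2.2.15 cells, six-day-old cultures in MEM with Earle's salts and 10% FBS, given varying drug concentrations for 3 days, medium renewed with same drug for a further 3 days; virions in harvested medium PEG-precipitated, viral DNA measured by Southern analysis against untreated controls; ED50 = 50% inhibition.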

MT2 = assay: The compound was tested for antiviral activity against HIV-1 in MT-2 cells; assay type: functional, Homo sapiens; conditions: read-out: ED50 (the source's name)
Method in brief: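 MT-2 cells (1 × 10^4/well, triplicate) in RPMI 1640 with 10% dialysed FBS infected with HIV-1 HTLV-IIIB at 0.1 TCID50/cell (0.01 for one compound), immediately added to serial drug dilutions; after 5 days, MTT read at A595; % protection versus infected and uninfected no-drug controls; ED50 from log plots.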

CCRF-CEM [2] = assay: Concentration of compound required to inhibit the synthesis of mitochondrial DNA (mt DNA) in human CCRF-CEM T-lymphoblastic leukemia cells; assay type: functional, cell-based
Method in brief: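 CEM cells exposed to varying drug concentrations, collected, washed in PBS, lysed in 10 mM Tris-HCl pH 7.0 by freeze-thaw; RNase A (10 μg/mL final) then proteinase K for 1 h; DNA blotted onto nylon after NaI addition and boiling 10 min. IC50 = concentration inhibiting mt DNA synthesis by 50%.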

[3] = Homo sapiens, Hepatoma cell line

Row | SMILES | pIC50 (CCRF-CEM [1]; Homo sapiens, CCRF-CEM) | pEC50 (Hepatoma cell line; [3]) | pEC50 (MT2; Homo sapiens, MT2) | pIC50 (CCRF-CEM [2]; ccrf-cem) | pIC50 (CCRF-CEM [1]; ccrf-cem) | pEC50 (Hepatoma cell line) | pEC50 (MT2) | pIC50 (CCRF-CEM [2]; Homo sapiens, CCRF-CEM)
1 | O=c1[nH]c(=O)n(C2CCC(CO)O2)cc1F (stereo not drawn) | < 4.00 | < 5.00 | < 4.00 | – | – | – | – | –
2 | Nc1ccn([C@H]2CC[C@@H](CO)O2)c(=O)n1 (stereo in doubt; form 1) [ZALCITABINE] | – | – | – | 7.66 | 4.55 | 5.55 | 5.82 | –
3 | O=c1ccn(C2CCC(CO)O2)c(=O)[nH]1 (stereo not drawn) | < 4.00 | < 4.00 | < 4.00 | – | – | – | – | –
4 | Nc1nc(=O)n([C@@H]2CC[C@H](CO)O2)cc1F (stereo in doubt; form 2) | – | – | – | – | 4.17 | 8.00 | 6.30 | < 4.00
5 | Nc1nc(=O)n([C@H]2CC[C@H](CO)O2)cc1F | < 4.00 | 6.30 | 5.22 | – | – | – | – | –
6 | Cc1cn([C@@H]2CC[C@H](CO)O2)c(=O)[nH]c1=O | – | < 5.00 | < 4.00 | – | – | – | – | –
7 | Nc1ccn([C@H]2CC[C@@H](CO)O2)c(=O)n1 (stereo in doubt; form 2) [ZALCITABINE] | – | – | – | – | – | 5.30 | < 4.00 | –
8 | Nc1nc(=O)n([C@@H]2CC[C@H](CO)O2)cc1F (stereo in doubt; form 1) | – | – | – | – | 5.70 | 5.00 | 5.70 | –
9 | Nc1ccn([C@H]2CC[C@@H](CO)O2)c(=O)n1 (stereo in doubt; form 3) [ZALCITABINE] | – | – | – | < 4.00 | 4.15 | 8.00 | 5.30 | –
